High-throughput results deposited in PubChem BioAssay by several laboratories.
SENP1 inh: blocks the human SENP1 SUMO protease catalytic domain; Q9P0U3; recombinant SENP1 catalytic domain, CyPet-SUMO1-YPet FRET cleavage; inhibition, % at 10 µM; 0.21% of 360,000 active;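 active = inhibition at least 30% at 10 µM, raw YFP signal under a set limit, fluorescence ratio 0.5 to 1.5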;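 also: 0% = enzyme with DMSO and 100% = no enzyme wells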
Target sequence (Q9P0U3 419-644 limits assumed): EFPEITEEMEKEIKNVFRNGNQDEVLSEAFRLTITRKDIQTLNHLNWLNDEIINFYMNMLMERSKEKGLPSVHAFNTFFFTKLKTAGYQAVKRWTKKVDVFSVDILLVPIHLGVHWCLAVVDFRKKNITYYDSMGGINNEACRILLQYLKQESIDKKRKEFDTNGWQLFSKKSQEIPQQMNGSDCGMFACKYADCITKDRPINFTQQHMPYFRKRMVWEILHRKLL
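Test system: hSENP1 catalytic domain, recombinant; Amount: 20 pM final SENP1 enzyme; Medium: Tris pH 8 buffer plus EDTA, NaCl, BME, BSA, NP40, catalase; Schedule: 50 min enzyme reaction, room temperature, light-protected; Technique: FRET fluorescence in CFP and YFP emission channels; Controls: no-enzyme wells low, DMSO-plus-enzyme wells high control.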
Beta2AR agonist: human beta-2 adrenergic receptor agonism by FAP | AID 504454 | Am2.2-beta2AR cells, FAP receptor internalization, flow cytometry | P07550 | response, % (test concentration not listed) | 0.43% of 340,000 active;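 active = response above a set limit, near 3 SD of response in nonfluorescent compounds, cut at about 42% in these data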
NadD block: blocks S. aureus nicotinate mononucleotide adenylyltransferase. purified NadD enzyme, colorimetric absorbance read-out. inhibition, % at 20 µM. 0.78% of 360,000 active. AID 602399; in the data active = inhibition above about 26%
GRK2 inh: human GRK2 inhibition via aptamer displacement. inhibition of aptamer binding, % at 10 µM. bead flow cytometry, FAM-aptamer displacement from GRK2. 0.59% of 330,000 active. P25098;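 active = inhibition of aptamer binding above 40%, roughly 3 SD of noise, on plates passing a quality check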;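 also: median bead fluorescence of bound FAM aptamer so fluorescent compounds give negative values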
ABHD5 PLIN5 PPI: blocks binding of human ABHD5 to perilipin-5 | AID 602281 | Split G. princeps luciferase complementation, luminescence, 4 h | Q00G26+Q8WTS1 | 0.78% of 360,000 active | inhibition, % at 4 µM;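 active = inhibition above the mean inhibition across every tested compound plus 3 SD, cut at about 22% in these data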;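 also: 0% = DMSO only wells and the 100% control is not disclosed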
ABHD5 PLIN5 conf: ABHD5-PLIN5 interaction inhibition, confirmed. biochemical ABHD5-PLIN5 interaction, luminescence. inhibition, % at 4 µM. 67% of 2,200 active. AID 651612. shares compounds with ABHD5 PLIN5 PPI; in the data active = inhibition above about 23%;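 also: 0% = DMSO vehicle wells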
HNF4 counter: HNF4 split-luciferase signal hit, counter-screen; HNF4 dimerization, luminescence, biochemical; inhibition, % at 4 µM; shares compounds with ABHD5 PLIN5 PPI; 77% of 2,200 active;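 active = mean inhibition across replicate wells exceeding the computed hit threshold, cut at about 13% in these data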;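 also: light from luciferase halves that rejoin when HNF4 fusion proteins dimerize; 0% = DMSO only wells and the 100% control is not given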
Target sequence (P41235 whole entry, looked up, the tested form may be a part): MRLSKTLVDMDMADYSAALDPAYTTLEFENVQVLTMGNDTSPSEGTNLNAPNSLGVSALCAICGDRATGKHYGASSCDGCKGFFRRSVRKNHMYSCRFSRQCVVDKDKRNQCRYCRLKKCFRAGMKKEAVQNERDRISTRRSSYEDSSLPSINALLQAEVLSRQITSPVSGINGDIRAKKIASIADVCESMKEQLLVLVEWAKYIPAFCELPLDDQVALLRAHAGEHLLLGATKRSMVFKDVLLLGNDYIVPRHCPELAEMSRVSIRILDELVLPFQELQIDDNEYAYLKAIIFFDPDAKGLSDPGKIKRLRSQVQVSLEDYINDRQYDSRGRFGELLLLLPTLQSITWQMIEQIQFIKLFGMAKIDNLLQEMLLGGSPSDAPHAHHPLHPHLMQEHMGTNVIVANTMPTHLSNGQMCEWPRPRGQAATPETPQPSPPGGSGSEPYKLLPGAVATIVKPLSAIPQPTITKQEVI
* hit, by the source's call; . = not tested or not shown; ! = not active in a repeat. Compounds with a hit are over-represented: about 2.5% of the library has one in this group of screens.

SMILES | SENP1 inh | Beta2AR agonist | NadD block | GRK2 inh | ABHD5 PLIN5 PPI | ABHD5 PLIN5 conf | HNF4 counter
Cn1c(SCC(=O)Nc2ccccc2Oc2ccccc2)nnc1C1CC1 | 2 | -7 | -9 | 2 | 0 | . | .
O=C(O)/C=C/C(=O)c1ccc2c(c1)CCc1ccccc1-2 | 1 | 96* | -3 | 0 | 95* | 104* | 110*
O=C1C=C(c2ccc3cc[nH]c3c2)C[C@@H](c2ccc3c(c2)OCO3)C1 | -15 | 4 | 15 | 14 | 2 | . | .
Cc1ccc(C(=O)NCCN2CCC(n3c(=O)[nH]c4ccccc43)CC2)cc1F | 2 | . | -6 | . | 4 | . | .
Cc1cccc(C)c1NC(=O)C(c1ccncc1)n1c(=O)c(-c2ccco2)nc2ccccc21 (stereo not drawn) | -47 | . | . | . | 56* | 23* | 12
Cc1ccc(C)c(NC(=O)c2cc3ccccn3n2)c1 | 3 | 7 | -6 | 1 | -1 | . | .
CCN(CC)C(=O)[C@H]1C[C@H](CC(=O)NCCc2ccccn2)C(=O)N2CCc3c([nH]c4cc(-c5ccco5)ccc34)[C@]12C | -10 | 2 | -5 | 4 | 24* | 1 | 6
Cc1ccc2cc(/C=C/C(=O)c3ccco3)c(Cl)nc2c1 | 16 | 56* | 2 | 4 | 45* | 96* | 99*
Cc1ccc2cc(C(c3nnnn3C3CCCC3)N(Cc3cccnc3)Cc3ccco3)c(=O)[nH]c2c1 (stereo not drawn) | -6 | -6 | 9 | 0 | 7 | . | .
CN(CC(=O)Nc1c(Cl)cccc1Cl)C(=O)Cc1ccc(S(=O)(=O)N2CCOCC2)s1 | 0 | 4 | -8 | 0 | -5 | . | .
CCOC(=O)CSc1nnc(NCC(=O)OC(C)C)c(=O)[nH]1 | 0 | -5 | 4 | 0 | 27* | 48* | 98*
CSc1nc2ccc(NC(=O)c3ccc(Cl)s3)cc2s1 | -5 | -7 | -7 | 2 | 5 | . | .
O=C1NC(=O)C2(CCC(C3CCCCC3)CC2)N1 (stereo not drawn) | 2 | -4 | 1 | . | -7 | . | .
Cc1ccc2[nH]c(-c3ccccc3)c(CN3CCCC3)c(=O)c2c1 | -9 | 10 | 6 | 0 | -6 | . | .
O=C(O)CCS(=O)(=O)c1nc(-c2cccs2)cc(C(F)(F)F)n1 | -3 | -8 | 5 | 0 | 28* | 59* | 66*
O=C(C[C@H]1C[C@H](C(=O)N2CCOCC2)[C@@]2(CCC3CCCC3)c3[nH]c4cc(-c5ccco5)ccc4c3CCN2C1=O)NCCN1CCOCC1 | -29 | 13 | 6 | 0 | 17 | . | .
O=C(/C=C/c1ccccc1O)c1ccc(Cl)cc1 | 4 | 12 | -8 | 0 | 58* | 94* | 75*
CC(=O)OC1CCC2(C)C(CCC3C4CC=C(C(C)=O)C4(C)OC(=O)CC32)C1 (stereo not drawn) | 0 | . | 3 | . | 61* | 88* | 93*
CCOc1ccccc1/C=C/C(=O)c1ccc(Cl)cc1 | -1 | 35 | 1 | 8 | 2 | . | .
COc1ccccc1C(C(C(=O)c1ccccc1)N1CCOCC1)N1CCOCC1 (stereo not drawn) | 1 | -1 | 4 | . | 10 | . | .
O=C(CSc1cn[nH]n1)Nc1ccc(Cl)cc1Cl | -1 | -3 | 2 | 0 | 2 | . | .
CC1CCN(S(=O)(=O)c2ccc(NC(=O)Cn3nnc(-c4ccccc4)n3)cc2)CC1 | -1 | 5 | 7 | 3 | 26* | 53* | -1
O=C(NCc1ccccc1)C(c1ccccc1)n1c(=O)c(-c2ccco2)nc2ccccc21 (stereo not drawn) | -38 | . | . | . | 74* | 48* | 12
C[C@@H]1O[C@H](C2CC2)Cc2[nH]c(=S)[nH]c(=O)c21 | -1 | . | 5 | . | -13 | . | .
Cc1ccc(C(=O)Nc2ccccc2C(=O)N2CCCCC2C)cc1 (stereo not drawn) | -1 | -3 | -1 | 0 | 106* | -1 | 5
SMILES | SENP1 inh | Beta2AR agonist | NadD block | GRK2 inh | ABHD5 PLIN5 PPI | ABHD5 PLIN5 conf | HNF4 counter
CC1CCN(S(=O)(=O)c2ccc(NC(=O)Cc3cccs3)cc2)CC1 | -15 | 0 | -4 | 1 | 33* | 44* | 1
S=C(NCCCN1CCOCC1)N1CCN(c2nc(-c3ccc(Cl)cc3)cs2)CC1 | 2 | 13 | -4 | 0 | 32* | 17 | 3
CCN(C[C@H]1N[C@@](Cc2ccccc2)(C(=O)OC)[C@H]2C(=O)N(Cc3ccccc3)C(=O)[C@@H]12)C(=O)Nc1ccc(Cl)cc1 | 1 | 0 | 13 | 3 | -8 | . | .
C[C@H]1COC(=O)[C@H](CC(=O)OC(C)(C)C)C/C=C\C[C@H](CC(=O)N(CCO)Cc2ccccc2)C(=O)N1 | 1 | -2 | -10 | 0 | 10 | . | .
COc1cc(CNCCN2CCOCC2)ccc1OCc1ccc(Cl)cc1Cl | 2 | 27 | -9 | 0 | 24* | 12 | 13*
CCN(CC)S(=O)(=O)c1ccc(C(C)NC(=O)C2CCCN2C(=O)c2cccs2)cc1 (stereo not drawn) | 1 | -3 | 13 | 0 | -12 | . | .
N#CCC(=O)N/N=C/c1cc([N+](=O)[O-])ccc1N1CCOCC1 | 1 | -1 | 1 | 0 | -2 | . | .
O=C(NC1CCCCC1)C(c1ccc(-c2ccccc2)cc1)n1c(=O)c(-c2ccco2)nc2ccccc21 (stereo not drawn) | -34 | . | . | . | 79* | 71* | 2
CC12CCC(=O)N1C(C(=O)N1CCN(c3ccc(C(F)(F)F)cc3[N+](=O)[O-])CC1)CS2 (stereo not drawn) | -1 | -21 | -3 | 0 | 0 | . | .
CN1CCC(=C2c3ccccc3CC(=O)c3sccc32)CC1 | 1 | 8 | -1 | 0 | 27*! | 30* | 4
COc1ccc(-c2cc(-c3n[nH]c(=S)n3-c3cccc4ccccc34)[nH]n2)cc1 | 1 | 11 | 26 | 5 | -11 | . | .
COc1cc(NC(=O)C/C(C)=N/NC(=O)C(=O)NC2CCCCC2)c(OC)cc1Cl | 1 | 0 | 3 | 5 | 24* | 6 | 5
Cc1ccc(C2CC(c3cccs3)=NN2C(=O)c2ccc(Br)o2)cc1 (stereo not drawn) | -1 | 1 | 8 | 1 | 25* | 45* | 58*
CCCc1nnc(SCC(=O)NC2CCCC2)n1CCOC | 3 | -2 | 2 | 3 | 2 | . | .
CCOc1ccccc1NC(=O)CCNC(=O)N1CC(=O)Nc2ccccc21 | 2 | . | -3 | . | 8 | . | .
COc1ccc(C2(c3ccc(OC)cc3)NC(=O)N(CC(=O)NC3CCS(=O)(=O)C3)C2=O)cc1 (stereo not drawn) | 1 | -15 | 0 | 0 | 3 | . | .
CCCNC(=O)Cn1sc2nc(C)cc(C)c2c1=O | -1 | 0 | -12 | 0 | 45* | 30* | 107*
